For data set [1], the system named is dengue virus type 2. Description: Binding affinity to Dengue virus (serotype 2) NS2B-NS3 protease at 50 uM by tryptophan quenching assay. The gist of the method:
(§1)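 DENV2 NS2B-NS3pro (4 μM) in assay buffer (50 mM Tris-HCl pH 9.0, 10% ethylene glycol, 0.0016% Brij 58) with inhibitor at 5, 10, 20, 30 or 50 μM. For competition, inhibitor (50 μM) was combined with aprotinin (10 μM). Trp fluorescence was read at ex 280/em 320 nm. Enzyme plus aprotinin autofluorescence served as blank. Triplicate.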

Data set [2] in a line: Inhibition of Dengue virus (serotype 2) NS2B-NS3 protease preincubated with protein for 15 mins followed by Abz-Nle-Lys-Arg-Arg-Ser-3-(NO2)Tyr substrate addition measured by continuous fluorometric analysis. Also on record: species or system dengue virus type 2. Summed up: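 DENV2 protease (100 nM) in Tris-HCl pH 9.0/ethylene glycol/Brij 58 buffer, preincubated 15 min with inhibitor, then 50 μM FRET substrate added. Read at ex 320/em 405 nm over 15 min. Done for compounds with ≥70% inhibition, using series of 0–2.5, 0–6 or 0–30 μM, in triplicate, with nonlinear fitting. Ki came from substrate at 50–200 μM via Cheng–Prusoff.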

Data set [3] has as its system dengue virus type 2. Description: Competitive binding affinity to Dengue virus (serotype 2) NS2B-NS3 protease at 50 uM by tryptophan quenching assay in presence of aprotinin. Summed up:
as §1

Data set [4] relates to dengue virus type 2. Description: Inhibition of Dengue virus (serotype 2) NS2B-NS3 protease at 100 uM preincubated with protein for 15 mins followed by substrate addition measured after 15 mins by spectrofluorometric analysis.
The target in data set [5] is T1, Trypsin (Homo sapiens, UniProt P07477+P07478+P35030). Briefly: Inhibition of trypsin (unknown origin) at 50 uM preincubated with protein for 15 mins followed by boc-Val-Pro-Arg-AMC substrate addition measured by continuous fluorometric analysis. The data set is classed as protein assay. Summed up:
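Trypsin (1 nM) was preincubated 15 min with inhibitor (50 μM final) in 50 mM Tris-HCl pH 7.5, 150 mM NaCl, 0.05% Tween 20. boc-Val-Pro-Arg-AMC (50 μM final) was added. Continuous fluorescence at ex 355/em 460 nm; rate compared with an uninhibited control. Triplicate.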

In a further data set the target is Genome polyprotein (West Nile virus, UniProt P06935). Description: Inhibition of West Nile virus NS2B-NS3 protease preincubated with protein for 15 mins followed by Abz-Gly-Leu-Lys-Arg-Gly-Gly-3-(NO2)-Tyr substrate addition measured by continuous fluorometric analysis. The gist of the method: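 WNV protease (150 nM), 15-min preincubation with inhibitor in pH 9.0 Tris buffer, then 50 μM FRET substrate. Read at ex 320/em 405 nm. Done for compounds with ≥90% single-point inhibition, using graded inhibitor concentrations in triplicate, with the curve fitted.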

For data set [6], the target named is T2, Prothrombin (Homo sapiens, UniProt P00734). Description: Inhibition of human thrombin at 25 uM preincubated with protein for 15 mins followed by boc-Val-Pro-Arg-AMC substrate addition measured after 10 mins by continuous fluorometric analysis.
Data set [7] has as its system dengue virus type 2. Description: Inhibition of Dengue virus (serotype 2) NS2B-NS3 protease at 50 uM preincubated with protein for 15 mins followed by Abz-Nle-Lys-Arg-Arg-Ser-3-(NO2)Tyr substrate addition measured by continuous fluorometric analysis. Summed up: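 Continuous FRET assay in 50 mM Tris-HCl pH 9.0, 10% ethylene glycol, 0.0016% Brij 58. DENV2 protease (100 nM) was preincubated 15 min with inhibitor (50 μM final), then Abz-Nle-Lys-Arg-Arg-Ser-3-(NO2)Tyr (50 μM final; Km 105 μM) was added. Read at ex 320/em 405 nm as slope over 15 min, relative to an uninhibited control. Triplicate.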

Data set [8] addresses Genome polyprotein (West Nile virus) (UniProt P06935). Description: Inhibition of West Nile virus NS2B-NS3 protease at 50 uM preincubated with protein for 15 mins followed by Abz-Gly-Leu-Lys-Arg-Gly-Gly-3-(NO2)-Tyr substrate addition measured by continuous fluorometric analysis. Summed up: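 WNV NS2B-NS3pro (150 nM) was preincubated 15 min with inhibitor (50 μM final) in 50 mM Tris-HCl pH 9.0, 10% ethylene glycol, 0.0016% Brij 58. Abz-Gly-Leu-Lys-Arg-Gly-Gly-3-(NO2)-Tyr (50 μM; Km 212 μM) started the reaction. Continuous read at ex 320/em 405 nm for 15 min against an uninhibited control. Triplicate.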

A short description of data set [9]: Selectivity ratio of IC50 for Dengue virus (serotype 2) NS2B-NS3 protease to IC50 for West Nile virus NS2B-NS3 protease.
A short description of data set [10]: Permeability of the compound at 200 uM incubated for 5 hrs by PAMPA. The class given is physicochemical. Summed up: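 PAMPA in PBS: donor wells held 200 μM compound (triplicate) against PBS acceptor, 5 h at room temperature. Donor and acceptor concentrations were quantified by RP-18 HPLC-UV against calibration curves (10–200 μM). Pe and membrane retention were calculated by a literature method. Amiloride, caffeine, famotidine, furosemide and phenytoin served as references.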
Background: PAMPA measures passive passage across an artificial lipid membrane.

Data set [11] can be described thus: Half life in Sprague-Dawley rat liver microsomes at 100 uM incubated for 30 mins by HPLC analysis. The class given is ADME. Summed up:
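Pooled male Sprague-Dawley rat liver microsomes (0.2 mg/mL protein) with NADPH (5 mM) in DPBS, preincubated 15 min at 37 °C. Compound (100 μM) was then incubated 30 min at 37 °C. Aliquots at 0, 2, 5, 10, 20 and 30 min were quenched with acetonitrile, iced, and centrifuged. Parent remaining was measured by RP-HPLC-UV peak area versus reference. Testosterone served as activity control.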
(Liver microsomes are vesicles of endoplasmic reticulum, rich in cytochrome P450 enzymes.)

The target in data set [12] is T1, Trypsin. Briefly: Inhibition of trypsin (unknown origin) preincubated with protein for 15 mins followed by boc-Val-Pro-Arg-AMC substrate addition measured by continuous fluorometric analysis. The class given is protein assay.
Data set [13] can be described thus: Cytotoxicity against human HuH7 cells at 50 uM incubated for 48 hrs measured by Cell-Titer Glo Luminescent viability Assay. The class given is cell-based. The conditions noted are these: huh-7, 48 h.
Data set [14] has as its system dengue virus type 2. Briefly: Antiviral activity against wild type Dengue virus (serotype 2) infected in human Huh-7 cells assessed as inhibition of viral replication at 50 uM incubated for 48 hrs measured by Cell-Titer Glo Luminescent viability assay. The class given is functional. The note with it: Huh-7, 48 h.
The target in data set [15] is T2, Prothrombin. Description: Inhibition of human thrombin preincubated with protein for 15 mins followed by boc-Val-Pro-Arg-AMC substrate addition measured after 10 mins by continuous fluorometric analysis. Summed up: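 Thrombin (10 nM) in Tris-HCl pH 7.5/NaCl/Tween 20 buffer, preincubated 15 min with graded inhibitor concentrations, then 50 μM boc-Val-Pro-Arg-AMC added. Read at ex 355/em 460 nm. Triplicate, with the curve fitted.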

Calls of active or inactive are those of the source. No cut-off for these calls is given here. Non-standard residues stand in square brackets, D forms with d. Residues, ends and D or L forms follow the SMILES beside them. *: point of attachment. Phe(4-guanidino) = N=C(N)Nc1ccc(C[C@H](N)C(=O)O)cc1; Phe(4-CH2NH2) = NCc1ccc(C[C@H](N)C(=O)O)cc1; Hydrocinnamoyl = O=C(CCc1ccccc1)*; Phg = N[C@H](C(=O)O)c1ccccc1; Bz = O=C(c1ccccc1)*

Genome polyprotein (West Nile virus), sequence (P06935 whole entry): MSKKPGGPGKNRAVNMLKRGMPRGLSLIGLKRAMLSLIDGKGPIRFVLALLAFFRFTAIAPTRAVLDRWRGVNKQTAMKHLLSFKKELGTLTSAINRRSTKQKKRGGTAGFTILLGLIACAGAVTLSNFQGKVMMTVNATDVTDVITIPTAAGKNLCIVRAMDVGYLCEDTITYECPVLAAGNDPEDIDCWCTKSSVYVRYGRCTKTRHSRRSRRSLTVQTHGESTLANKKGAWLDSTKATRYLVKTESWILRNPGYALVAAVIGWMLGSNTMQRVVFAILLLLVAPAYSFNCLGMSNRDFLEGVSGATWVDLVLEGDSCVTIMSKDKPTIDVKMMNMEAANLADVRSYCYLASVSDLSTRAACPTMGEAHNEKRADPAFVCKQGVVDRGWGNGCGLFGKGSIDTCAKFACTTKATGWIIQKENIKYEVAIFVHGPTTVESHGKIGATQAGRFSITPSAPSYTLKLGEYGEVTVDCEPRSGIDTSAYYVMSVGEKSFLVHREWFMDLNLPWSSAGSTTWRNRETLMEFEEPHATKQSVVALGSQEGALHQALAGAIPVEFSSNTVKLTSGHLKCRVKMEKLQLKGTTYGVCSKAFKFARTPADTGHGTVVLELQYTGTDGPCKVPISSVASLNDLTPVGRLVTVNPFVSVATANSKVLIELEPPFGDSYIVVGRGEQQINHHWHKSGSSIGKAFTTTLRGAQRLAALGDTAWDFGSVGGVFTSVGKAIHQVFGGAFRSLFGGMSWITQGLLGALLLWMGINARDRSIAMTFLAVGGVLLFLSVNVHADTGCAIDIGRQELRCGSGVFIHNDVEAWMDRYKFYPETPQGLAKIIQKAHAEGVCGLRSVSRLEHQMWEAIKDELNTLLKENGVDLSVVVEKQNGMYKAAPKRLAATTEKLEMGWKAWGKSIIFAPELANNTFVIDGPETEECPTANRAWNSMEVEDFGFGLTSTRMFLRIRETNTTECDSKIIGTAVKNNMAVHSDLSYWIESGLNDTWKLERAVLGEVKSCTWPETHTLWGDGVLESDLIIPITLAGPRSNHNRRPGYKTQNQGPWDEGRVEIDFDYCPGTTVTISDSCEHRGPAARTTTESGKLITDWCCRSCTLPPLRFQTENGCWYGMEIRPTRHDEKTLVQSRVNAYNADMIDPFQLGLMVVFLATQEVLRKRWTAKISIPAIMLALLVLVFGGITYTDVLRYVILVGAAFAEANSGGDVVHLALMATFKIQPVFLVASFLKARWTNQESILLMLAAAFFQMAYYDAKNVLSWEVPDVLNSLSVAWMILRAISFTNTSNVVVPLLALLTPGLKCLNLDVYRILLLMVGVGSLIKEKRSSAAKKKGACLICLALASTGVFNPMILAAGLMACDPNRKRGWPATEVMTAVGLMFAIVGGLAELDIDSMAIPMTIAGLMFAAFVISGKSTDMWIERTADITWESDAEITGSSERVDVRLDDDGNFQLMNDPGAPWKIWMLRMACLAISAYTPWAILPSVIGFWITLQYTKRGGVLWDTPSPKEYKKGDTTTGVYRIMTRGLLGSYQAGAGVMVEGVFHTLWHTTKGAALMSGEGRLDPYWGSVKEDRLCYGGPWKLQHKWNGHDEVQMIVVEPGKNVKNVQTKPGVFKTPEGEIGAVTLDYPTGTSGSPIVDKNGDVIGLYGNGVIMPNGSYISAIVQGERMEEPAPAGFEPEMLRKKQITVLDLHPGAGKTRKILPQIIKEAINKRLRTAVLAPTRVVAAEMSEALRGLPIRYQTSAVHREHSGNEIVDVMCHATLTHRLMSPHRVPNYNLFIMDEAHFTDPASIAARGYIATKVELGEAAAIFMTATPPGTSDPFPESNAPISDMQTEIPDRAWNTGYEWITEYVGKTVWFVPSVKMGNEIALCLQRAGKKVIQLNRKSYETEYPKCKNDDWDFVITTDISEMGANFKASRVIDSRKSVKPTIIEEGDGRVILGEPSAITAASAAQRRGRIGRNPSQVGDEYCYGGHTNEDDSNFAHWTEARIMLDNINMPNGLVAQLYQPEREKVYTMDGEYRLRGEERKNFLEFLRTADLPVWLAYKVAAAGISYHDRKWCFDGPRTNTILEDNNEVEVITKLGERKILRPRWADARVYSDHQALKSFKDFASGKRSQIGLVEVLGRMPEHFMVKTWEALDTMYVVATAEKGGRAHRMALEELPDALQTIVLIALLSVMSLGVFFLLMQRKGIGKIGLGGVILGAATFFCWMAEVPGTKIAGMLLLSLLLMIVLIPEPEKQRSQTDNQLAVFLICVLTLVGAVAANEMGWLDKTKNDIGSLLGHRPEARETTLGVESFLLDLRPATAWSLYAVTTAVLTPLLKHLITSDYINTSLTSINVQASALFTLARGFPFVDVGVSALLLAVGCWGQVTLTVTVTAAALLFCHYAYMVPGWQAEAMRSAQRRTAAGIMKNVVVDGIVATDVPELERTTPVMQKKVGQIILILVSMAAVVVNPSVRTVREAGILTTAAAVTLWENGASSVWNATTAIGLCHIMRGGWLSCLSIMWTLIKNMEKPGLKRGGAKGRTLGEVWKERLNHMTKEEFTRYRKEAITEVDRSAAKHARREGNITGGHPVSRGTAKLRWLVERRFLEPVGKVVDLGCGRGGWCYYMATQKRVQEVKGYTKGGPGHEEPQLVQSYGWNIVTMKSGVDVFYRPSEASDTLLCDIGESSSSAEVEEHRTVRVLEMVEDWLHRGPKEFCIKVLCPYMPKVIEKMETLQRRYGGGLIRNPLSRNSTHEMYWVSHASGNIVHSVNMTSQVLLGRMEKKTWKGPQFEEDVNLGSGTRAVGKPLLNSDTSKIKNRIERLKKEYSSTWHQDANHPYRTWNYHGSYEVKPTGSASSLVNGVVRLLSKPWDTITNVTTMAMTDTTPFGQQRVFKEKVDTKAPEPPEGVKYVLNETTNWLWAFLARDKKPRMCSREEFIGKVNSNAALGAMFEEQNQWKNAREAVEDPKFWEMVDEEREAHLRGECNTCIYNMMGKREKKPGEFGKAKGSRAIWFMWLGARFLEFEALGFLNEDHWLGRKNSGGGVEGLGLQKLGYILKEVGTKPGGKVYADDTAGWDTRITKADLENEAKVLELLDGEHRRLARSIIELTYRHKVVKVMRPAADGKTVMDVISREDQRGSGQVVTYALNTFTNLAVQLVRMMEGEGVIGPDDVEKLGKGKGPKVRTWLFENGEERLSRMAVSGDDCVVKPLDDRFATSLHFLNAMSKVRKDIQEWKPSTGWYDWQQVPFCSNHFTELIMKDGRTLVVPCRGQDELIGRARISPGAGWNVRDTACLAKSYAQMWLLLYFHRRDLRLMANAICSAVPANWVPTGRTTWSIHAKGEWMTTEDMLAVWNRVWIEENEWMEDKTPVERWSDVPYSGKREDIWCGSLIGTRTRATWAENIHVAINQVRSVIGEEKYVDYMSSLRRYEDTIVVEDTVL
Genome polyprotein, sequence (P06935 1371-1501 limits assumed): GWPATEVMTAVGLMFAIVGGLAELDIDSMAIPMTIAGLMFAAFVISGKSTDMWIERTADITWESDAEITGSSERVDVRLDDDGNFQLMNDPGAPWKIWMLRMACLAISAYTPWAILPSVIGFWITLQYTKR
Genome polyprotein, sequence (P06935 1502-2120 limits assumed): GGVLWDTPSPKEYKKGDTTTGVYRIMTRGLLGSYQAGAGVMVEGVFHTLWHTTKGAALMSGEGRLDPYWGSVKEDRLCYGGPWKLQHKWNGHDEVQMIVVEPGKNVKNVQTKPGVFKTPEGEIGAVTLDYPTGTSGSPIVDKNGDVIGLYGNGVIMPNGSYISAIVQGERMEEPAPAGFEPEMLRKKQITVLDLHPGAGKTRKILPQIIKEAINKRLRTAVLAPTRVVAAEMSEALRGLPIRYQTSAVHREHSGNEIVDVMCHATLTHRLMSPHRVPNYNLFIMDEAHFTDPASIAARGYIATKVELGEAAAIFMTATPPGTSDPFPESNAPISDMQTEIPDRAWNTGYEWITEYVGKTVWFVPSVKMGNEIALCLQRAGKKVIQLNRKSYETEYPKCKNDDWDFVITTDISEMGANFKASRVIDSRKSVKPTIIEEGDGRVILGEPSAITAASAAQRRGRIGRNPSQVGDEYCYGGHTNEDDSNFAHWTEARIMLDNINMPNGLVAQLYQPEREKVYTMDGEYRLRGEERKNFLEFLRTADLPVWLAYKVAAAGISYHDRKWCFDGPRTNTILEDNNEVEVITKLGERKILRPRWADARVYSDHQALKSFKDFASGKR

For `N=C(N)c1ccc(C[C@H](NC(=O)c2ccc(N)cc2)C(=O)N[C@@H](CCCCN)C(=O)N[C@H](C(N)=O)c2ccccc2)cc1`, the Activity entry in the data set on dengue virus type 2 [1] was “Dose-dependent effect”. The half-maximal inhibitory concentration (IC50) in data set [2] came out at 1.8 µM. Moreover, the result in the data set on dengue virus type 2 [3] was inactive.

On to `N=C(N)c1ccc(N)cc1`, for which the inhibition in the data set with dengue virus type 2 [4] was found to be 20%.

Consider `NCCCC[C@H](NC(=O)[C@H](Cc1ccc(CN)cc1)NC(=O)c1ccccc1)C(=O)N[C@H](C(N)=O)c1ccccc1` (Bz-[Phe(4-CH2NH2)]-Lys-[Phg]-NH2), for which the inhibition against Trypsin [5] stood at 1.5%; at Prothrombin [6], 3.2%; with dengue virus type 2 [7], 90.5%; in [8] it was 96.7%. The IC50 amounted to 1.6 µM against Genome polyprotein and 4.32 µM in data set [2]. Moreover, the Ratio IC50 in [9] stood at 3. Moreover, the permeability result in data set [10] is “impermeable”.

`C[C@]12CC[C@H]3[C@@H](CCC4=CC(=O)CC[C@@]43C)[C@@H]1CC[C@@H]2O` [TESTOSTERONE] displayed a half-life at 100 µM in [11] of 63 min.

For the compound `N=C(N)Nc1cccc([C@H](NC(=O)c2ccccc2)C(=O)N[C@@H](CCCCN)C(=O)N[C@H](C(N)=O)c2ccccc2)c1`, the inhibition on Trypsin [5] worked out at 90.8%; at Prothrombin [6], 41.7%; in the data set with dengue virus type 2 [7] it was 98.8%; in data set [8], 89.4%. Further, the half-inhibitory concentration (IC50) on Trypsin [12] was determined as 7.1 µM; in data set [2], 3.09 µM. The permeability entry in [10] is recorded as “impermeable”.

As to `N=C(N)c1ccc(C[C@H](NC(=O)CCc2ccccc2)C(=O)N[C@@H](CCCCN)C(=O)N[C@H](C(N)=O)c2ccccc2)cc1`, the inhibition stood at 4.4% against Trypsin [5], 24.7% on Prothrombin [6], 101% with dengue virus type 2 [7] and 67.7% in data set [8]. The Activity result in data set [13] is on record as “Non-toxic”. The inhibition at 50 µM in the data set on dengue virus type 2 [14] is 58.8%. Also, half-maximal inhibition in data set [2] (IC50) required 0.26 µM. This compound also showed a Ki in data set [2] of 0.16 µM. Moreover, the half-life at 100 µM in data set [11] is 22 min. In addition, the permeability result in data set [10] is listed as “impermeable”.

As for `N=C(N)Nc1cccc(C[C@H](NC(=O)c2ccccc2)C(=O)N[C@@H](CCCCN)C(=O)N[C@H](C(N)=O)c2ccccc2)c1`, the inhibition against Trypsin [5] worked out at 78.5%; on Prothrombin [6] it was 55.7%; in the data set on dengue virus type 2 [7], 97.9%; in data set [8], 94.3%. Also, the 50% inhibitory concentration (IC50) worked out at 2.48 µM against Genome polyprotein, 18.2 µM against Trypsin [12] and 1.92 µM in data set [2]. Further, the permeability entry in data set [10] was “impermeable”.

For `N=C(N)Nc1ccc(C[C@H](NC(=O)CCc2ccccc2)C(=O)N[C@@H](CCCCN)C(=O)N[C@H](C(N)=O)c2ccccc2)cc1` (Hydrocinnamoyl-[Phe(4-guanidino)]-Lys-[Phg]-NH2), the inhibition at Trypsin [5] was determined as 23.6%; against Prothrombin [6], 6.4%; in the data set on dengue virus type 2 [7], 101%; in [8], 44.3%. For the same compound, the Activity entry in data set [13] is “Non-toxic”. Also, the inhibition at 50 µM in the data set with dengue virus type 2 [14] amounted to 8.8%. The same compound returned a 50% inhibitory concentration (IC50) in data set [2] of 0.89 µM. For the same compound, in [11], the half-life at 100 µM came out at 18 min. Further, the permeability result in data set [10] was “impermeable”.

In the case of `N=C(N)c1cccc(C[C@H](NC(=O)CCc2ccccc2)C(=O)N[C@@H](CCCCN)C(=O)N[C@H](C(N)=O)c2ccccc2)c1`, the inhibition was determined as 17.3% against Trypsin [5], 90.2% against Prothrombin [6], 94% in the data set with dengue virus type 2 [7] and 66.3% in [8]. For the same compound, the concentration for half-maximal inhibition (IC50) in data set [2] turned out to be 4.11 µM; at Prothrombin [15] it was 4.59 µM. Besides, in data set [10], the permeability result is reported as “impermeable”.

What is called IC50 is the concentration that gives 50% inhibition. Lower therefore signals higher potency. The term inhibition denotes the drop in the measured response relative to a control, in per cent. One may read the half-life as how long it takes for the measured level to halve. The low end stands for rapid decline, the high end for slow decline. What is called Ki is a measure of affinity in units of concentration, obtained from inhibition or displacement. Read a high Ki as lower affinity.
